The values that follow come from ChEMBL document CHEMBL1159125, “Novel 3-aminopyrazole inhibitors of MK-2 discovered by scaffold hopping strategy” (Bioorg Med Chem Lett, 2010).

Active and inactive are the calls of the source. The calls are words filed in the database; no cut-off is given here. A value given as a limit tells only on which side of the number the result lay.

The nature of data set [1]: Permeability from apical to basolateral side in human Caco-2 cells. Type of data set: ADME, cell-based. In general terms: Caco-2 cells form a polarised layer with tight junctions and transporters.
The target of data set [2] is Mitogen-activated protein kinase 8 (Homo sapiens, UniProt P45983). In words: Inhibition of JNK1.
The subject of data set [3] is THP-1. In words: Cytotoxicity against human THP1 cells. Type of data set: cell-based.
The nature of data set [4]: Drug level in po dosed OF1 mouse blood after 1 hr. The following applies: read-out: Drug uptake. In kind it is ADME, organism-based, OF. Put shortly:
(§1)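 Female OF1 mice, 8 weeks old, dosed orally, then LPS (20 mg/kg) injected 1 h later. Blood taken 1 h after LPS, and compound blood levels quantified by LC–MS/MS.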

The test system of data set [5] is Mus musculus. In words: Antiinflammatory activity in po dosed OF1 mouse assessed as inhibition of LPS-induced TNFalpha release administered 4 hr prior to LPS challenge measured by ELISA. In kind it is functional. Details: scale not given: the % may be the effect or the level left.
Data set [6] relates to Mus musculus. In words: Antiinflammatory activity in po dosed OF1 mouse assessed as inhibition of LPS-induced TNFalpha release administered 1 hr prior to LPS challenge measured by ELISA. In kind it is functional. Put shortly: (§2)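 Female OF1 mice, 8 weeks old, given compound orally; LPS (20 mg/kg) injected 1 h later. Blood withdrawn 1 h after LPS. Plasma mouse TNFα measured by ELISA; inhibition reported as percent.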

A short description of data set [7]: Drug level in po dosed OF1 mouse blood after 4 hr. In kind it is ADME, organism-based, OF. The following applies: read-out: Drug uptake.
Data set [8] relates to Mus musculus. Briefly: Antiinflammatory activity in OF1 mouse assessed as inhibition of LPS-induced TNFalpha release at 100 mg/kg, po administered 1 hr prior to LPS challenge. Type of data set: functional. An outline of the steps:
as §2

Data set [9] in a line: Drug level in po dosed OF1 mouse blood after 6 hr. Type of data set: ADME, organism-based, OF. The following applies: read-out: Drug uptake.
In data set [10] the target is Mitogen-activated protein kinase 14 (Homo sapiens, UniProt Q16539). In words: Inhibition of p38alpha.
Data set [11] can be described thus: Drug level in OF1 mouse blood at 100 mg/kg, po after 1 hr. Details: dose 100 mg/kg, route oral. To be noted: read-out: Drug uptake. Type of data set: ADME, organism-based, OF. Put shortly:
as §1

Data set [12] in a line: Aqueous solubility at pH 1 to 6.8. Type of data set: physicochemical. To be noted: aqueous medium.
Data set [13] can be described thus: Drug level in OF1 mouse blood at 30 mg/kg, po after 1 hr. The following applies: read-out: Drug uptake. In kind it is ADME, organism-based, OF. Details: dose 30 mg/kg, route oral. Put shortly:
as §1

Data set [14] concerns the target Cyclin-dependent kinase 2 (Homo sapiens, UniProt P24941). In words: Inhibition of CDK2.
For data set [15], the system named is Mus musculus. In words: Antiinflammatory activity in OF1 mouse assessed as inhibition of LPS-induced TNFalpha release at 30 mg/kg, po administered 1 hr prior to LPS challenge measured by ELISA. In kind it is functional, organism-based. Details: dose 30 mg/kg. An outline of the steps:
as §2
Background: In an ELISA, binding on a coated surface is turned into a signal by an enzyme label.

The subject of data set [16] is Mus musculus. In words: Antiinflammatory activity in po dosed OF1 mouse assessed as inhibition of LPS-induced TNFalpha release administered 6 hr prior to LPS challenge measured by ELISA. Type of data set: functional. Details: scale not given: the % may be the effect or the level left.
In data set [17] the target is Mitogen-activated protein kinase 9 (Homo sapiens, UniProt P45984). Briefly: Inhibition of JNK2.
Mitogen-activated protein kinase 9, sequence (P45984 whole entry): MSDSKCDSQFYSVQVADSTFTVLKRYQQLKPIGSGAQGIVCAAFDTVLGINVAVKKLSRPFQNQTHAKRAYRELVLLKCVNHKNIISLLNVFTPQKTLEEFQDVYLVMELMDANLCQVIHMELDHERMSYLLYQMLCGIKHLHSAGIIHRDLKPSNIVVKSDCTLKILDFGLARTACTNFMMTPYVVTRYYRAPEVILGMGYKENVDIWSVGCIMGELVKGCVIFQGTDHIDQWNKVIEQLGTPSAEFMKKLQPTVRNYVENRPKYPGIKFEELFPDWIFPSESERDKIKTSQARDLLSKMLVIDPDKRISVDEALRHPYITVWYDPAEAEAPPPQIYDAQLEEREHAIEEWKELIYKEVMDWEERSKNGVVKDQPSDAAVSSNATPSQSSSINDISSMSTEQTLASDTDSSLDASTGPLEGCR

Mitogen-activated protein kinase 14, sequence (Q16539 whole entry): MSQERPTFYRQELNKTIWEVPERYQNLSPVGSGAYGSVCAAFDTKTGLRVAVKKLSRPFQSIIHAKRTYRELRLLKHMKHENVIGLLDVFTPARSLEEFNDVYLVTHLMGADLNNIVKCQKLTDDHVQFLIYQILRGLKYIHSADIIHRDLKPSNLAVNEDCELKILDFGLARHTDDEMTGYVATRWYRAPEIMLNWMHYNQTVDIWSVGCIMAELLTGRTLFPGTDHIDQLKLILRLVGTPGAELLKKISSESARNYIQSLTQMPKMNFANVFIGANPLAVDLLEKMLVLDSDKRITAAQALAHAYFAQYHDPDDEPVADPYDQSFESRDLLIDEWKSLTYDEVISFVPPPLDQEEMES
Mitogen-activated protein kinase 8, sequence (P45983 whole entry): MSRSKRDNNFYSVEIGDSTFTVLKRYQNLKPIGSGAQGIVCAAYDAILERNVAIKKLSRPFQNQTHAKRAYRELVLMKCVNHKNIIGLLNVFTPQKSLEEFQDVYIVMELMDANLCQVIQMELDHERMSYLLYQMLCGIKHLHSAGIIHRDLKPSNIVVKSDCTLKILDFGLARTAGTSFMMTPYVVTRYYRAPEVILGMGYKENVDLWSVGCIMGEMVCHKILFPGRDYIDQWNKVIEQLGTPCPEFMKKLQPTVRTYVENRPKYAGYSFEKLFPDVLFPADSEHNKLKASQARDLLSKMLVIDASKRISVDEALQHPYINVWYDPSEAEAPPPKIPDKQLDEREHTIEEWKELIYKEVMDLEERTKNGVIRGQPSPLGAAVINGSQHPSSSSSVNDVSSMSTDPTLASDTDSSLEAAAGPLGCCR

`COc1ccc(-n2cc(-c3ccc4c(c3)C(=O)NCC4)c(N)n2)cc1` displayed a Papp A→B in data set [1] of 48.3 ×10⁻⁶ cm/s.
As to `Nc1nn(-c2cccc(-c3ccc4cc[nH]c4c3)c2)cc1-c1ccc2c(c1)CCNC2=O`, the IC50 in data set [2] is over 10 µM; in data set [3], over 20 µM; in data set [10], over 10 µM; in data set [14], over 10 µM; in data set [17] it was over 10 µM. In addition, the concentration at 1 h came out at 14.1 µM in data set [4], 17.4 µM in data set [11] and 1.7 µM in [13]. Moreover, the Activity in [5] was found to be 23%; in data set [16], 67%. The “inhibition (INH)” value in [6] is reported as 66%. For the same compound, in data set [7], the concentration at 4 h is 6.8 µM. For the same compound, the inhibition in vivo at 100 mg/kg in data set [8] stood at 68%. The concentration at 6 h in data set [9] came to 25.8 µM. The compound further returned a solubility in [12] of under 2 µg/mL. Also, the outcome in data set [15] was inactive.

Broadly, the Papp A→B is the apparent permeability from the apical to the basolateral side of a cell layer. Broadly, the IC50 is the concentration that gives 50% inhibition. As a reminder, the inhibition in vivo is the share of the control response that was lost under treatment. Broadly, the solubility is the dissolved amount per volume that the medium holds.
